Assay results as given in ChEMBL document CHEMBL4028861, “Selective Nonsteroidal Glucocorticoid Receptor Modulators for the Inhaled Treatment of Pulmonary Diseases” (J Med Chem, 2017).
≈ marks a conversion by molar mass, not a printed value.

Columns and labels:
[1] = Intrinsic clearance in human hepatocytes assessed per million cells; type: ADME, cell-based, Hepatocyte; conditions: read-out: CLH
[2] = Lipophilicity, log D of the compound by chromatography; type: physicochemical
[3] = Solubility of the compound in phosphate buffer at pH 7.4 using liquid sample at 20 degreeC; type: physicochemical
Procedure, shortened: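 Solubility measured in 0.1 M phosphate buffer at pH 7.4 and 20 °C, starting from a 10 mM DMSO stock solution.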

[4] = Solubility of the compound in phosphate buffer at pH 7.4 using solid sample at 23 degreeC; type: physicochemical
Procedure, shortened: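 Solubility measured in 0.1 M phosphate buffer at pH 7.4 and 23 °C, starting from crystalline solid.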

[5] = Intrinsic clearance in Wistar Han rat hepatocytes assessed per 10^6 cells; type: ADME, cell-based, Hepatocyte; conditions: read-out: CLH
[6] = Clearance in Wistar Han rat at 1 umol/kg, iv administered as bolus dose by LC-MS/MS analysis; type: ADME, organism-based; conditions: in vivo
[7] = Volume of distribution at steady state in Wistar Han rat at 1 umol/kg, iv administered as bolus dose by LC-MS/MS analysis; type: ADME, organism-based; conditions: in vivo, read-out: Vdss
[8] = Terminal half life in Wistar Han rat 1 umol/kg, iv administered as bolus dose by LC-MS/MS analysis; type: ADME, organism-based; conditions: in vivo, read-out: beta t1/2 (converted)
[9] = Oral bioavailability in Wistar Han rat administered via gavage by LC-MS/MS analysis; type: ADME, organism-based; conditions: in vivo
[10] = Thermodynamic solubility of the compound in human intestinal fluid; type: physicochemical; conditions: read-out: Therm_solubility
Lung [11] = test: Drug uptake in Wistar Han rat lung at 0.1 umol/kg, administered as dry powder inhalation after 4 hrs by LC-MS/MS analysis; type: ADME; conditions: in vivo, inhaled_or_intranasal
Lung [12] = test: Drug uptake in Wistar Han rat lung at 0.1 umol/kg, administered as dry powder inhalation after 24 hrs by LC-MS/MS analysis; type: ADME, tissue-based; conditions: in vivo, inhaled_or_intranasal
[13] = AUC (0 to infinity) in Wistar Han rat lung at 0.1 umol/kg, administered as dry powder inhalation by LC-MS/MS analysis; type: ADME; set-up: dose 0.1 umol/kg, route respiratory (INHALATION), time infinity; conditions: inhaled or intranasal
[14] = Apparent terminal half life in Wistar Han rat lung at 0.1 umol/kg, administered as dry powder inhalation by LC-MS/MS analysis; type: ADME; conditions: inhaled or intranasal, read-out: betat1/2(app) (converted)
[15] = Mean residence time in Wistar Han rat lung at 0.1 umol/kg, administered as dry powder inhalation by LC-MS/MS analysis; type: ADME, tissue-based; conditions: inhaled or intranasal
[16] = Cmax in Wistar Han rat plasma at 0.1 umol/kg, administered as dry powder inhalation by LC-MS/MS analysis; type: ADME; set-up: dose 0.1 umol/kg, route respiratory (INHALATION); conditions: inhaled or intranasal
Rattus norvegicus [17] = test: Toxicity in inhaled CRL:CD Sprague Dawley rat model of sephadex induced lung edema assessed as induction of thymic involution administered once per day for 3 days; conditions: in vivo, inhaled_or_intranasal, 72 h
Procedure, shortened: (§1)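 Thymic involution scored in the same Sephadex-challenged rats dosed by inhalation, as a sensitive marker of systemic GR agonism.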

[18] = Drug degradation in human hepatocytes assessed as 5-hydroxy-indazole formation at 10 uM up to 120 mins by LC-MS/MS analysis; type: ADME, cell-based, Hepatocyte; conditions: 2 h
[19] = Drug degradation in rat hepatocytes assessed as 5-hydroxy-indazole formation at 10 uM up to 120 mins by LC-MS/MS analysis; type: ADME, cell-based, Hepatocyte; conditions: 2 h
[20] = Drug degradation in dog hepatocytes assessed as 5-hydroxy-indazole formation at 10 uM up to 120 mins by LC-MS/MS analysis; type: ADME, cell-based, Canis lupus familiaris, Hepatocyte; conditions: 2 h
Rattus norvegicus [21] = test: Toxicity in inhaled CRL:CD Sprague Dawley rat model of sephadex induced lung edema assessed as induction of thymic involution administered once per day for 4 days; conditions: in vivo, inhaled_or_intranasal, 96 h; procedure, shortened: as §1
Lung [22] = test: Drug uptake in Wistar Han rat lung at 0.1 umol/kg, administered via intratracheal instillation after 4 hrs by LC-MS/MS analysis; type: ADME, tissue-based; conditions: in vivo, inhaled_or_intranasal

Compound | hepatocyte CLint [1] [µL/min/1e6 cells] | chromatographic logD [2] | solubility [3] [µM] | solubility thermodynamic [4] [µM] | hepatocyte CLint [5] [µL/min/1e6 cells] | clearance [6] [mL/min/kg] | Vd [7] [L/kg] | half-life [8] [h] | bioavailability [9] [%] | solubility thermodynamic [10] [µM] | Drug uptake (Lung [11]) [%ID] | Drug uptake (Lung [12]) [%ID] | AUC(0-inf) [13] [µM·h] | half-life [14] [h] | MRT [15] [h] | Cmax [16] [nM] | ED25 (Rattus norvegicus [17]) [mg/kg] | other results
C[C@H](NC(=O)C(C)(F)F)[C@H](Oc1ccc2c(cnn2-c2cccc(C(=O)N[C@H]3CCOC3)c2)c1)c1ccc2c(c1)OCCO2 | 30 | 3.7 | 1.3 (≈ 0.789 µg/mL) | 0.09 (≈ 0.0546 µg/mL) |  |  |  |  |  |  |  |  |  |  |  |  |  | 
C[C@H](NC(=O)C(C)(F)F)[C@H](Oc1ccc2c(cnn2-c2cccc(C(=O)N[C@H]3CCS(=O)(=O)C3)c2)c1)c1ccc2c(c1)OCCO2 | 23 | 3.6 | 0.01 (≈ 0.00655 µg/mL) | 0.68 (≈ 0.445 µg/mL) |  |  |  |  |  |  |  |  |  |  |  |  |  | 
C[C@H](NC(=O)C(C)(F)F)[C@H](Oc1ccc2c(cnn2-c2cccc(C(=O)N[C@@H]3CCOC3=O)c2)c1)c1ccccc1 |  | 3.9 | 2 (≈ 1.13 µg/mL) | 0.12 (≈ 0.0675 µg/mL) |  |  |  |  |  |  |  |  |  |  |  |  |  | 
C[C@H](NC(=O)C(C)(F)F)[C@H](Oc1ccc2c(cnn2-c2cccc(C(=O)N[C@@H]3CCOC3)c2)c1)c1ccc2c(c1)OCCO2 [VELSECORAT] | 29 | 3.7 | < 0.1 | 0.02 (≈ 0.0121 µg/mL) | 34 | 30 | 0.16 | 0.1 | < 0.1 | 0.6 (≈ 0.364 µg/mL) | 73 | 32 | 740 | 17 | 23 | 7.4 | 0.04 | 
O=[14C](N[C@@H]1CCOC1)c1cccc(-n2ncc3cc(OS(=O)(=O)O)ccc32)c1 |  |  |  |  |  |  |  |  |  |  |  |  |  |  |  |  |  | Drug metabolism [18]: Metabolite_Detected; Drug metabolism [19]: Metabolite_Detected; Drug metabolism [20]: Metabolite_Detected
C[C@H](NC(=O)C(C)(F)F)[C@H](Oc1ccc2c(cnn2-c2cccc(C(=O)N[C@@H]3CCS(=O)(=O)C3)c2)c1)c1ccc2c(c1)OCCO2 | 22 | 3.6 | < 0.01 | < 0.1 | 31 |  | 2.8 | 0.3 | < 0.1 | 0.3 (≈ 0.196 µg/mL) | 93 | 91 | 5200 | 179 | 210 | 4.9 | > 0.13 | 
C[C@H](NC(=O)C(C)(F)F)[C@H](Oc1ccc2c(cnn2-c2cccc(C(=O)N[C@H]3CCOC3)c2)c1)c1ccc2c(c1)OCOC2 | 26 | 3.6 | 0.11 (≈ 0.0667 µg/mL) | 0.03 (≈ 0.0182 µg/mL) |  |  |  |  |  |  |  |  |  |  |  |  |  | 

Further lines, with some results ahead:

hepatocyte CLint [1] [µL/min/1e6 cells] | chromatographic logD [2] | solubility [3] [µM] | solubility thermodynamic [4] [µM] | hepatocyte CLint [5] [µL/min/1e6 cells] | clearance [6] [mL/min/kg] | Vd [7] [L/kg] | half-life [8] [h] | bioavailability [9] [%] | solubility thermodynamic [10] [µM] | Drug uptake (Lung [11]) [%ID] | Drug uptake (Lung [12]) [%ID] | AUC(0-inf) [13] [µM·h] | half-life [14] [h] | MRT [15] [h] | Cmax [16] [nM] | Compound | ED25 (Rattus norvegicus [17]) [mg/kg] | other results
15 | 5.4 |  |  |  |  |  |  |  |  |  |  |  |  |  |  | C[C@H](NC(=O)C(C)(F)F)[C@H](Oc1ccc2c(cnn2-c2ccc(F)cc2)c1)c1ccc2c(c1)OCOC2 |  | 
 | 5.7 |  |  |  |  |  |  |  |  |  |  |  |  |  |  | C[C@H](NC(=O)C(F)(F)F)[C@H](Oc1ccc2c(cnn2-c2ccc(F)cc2)c1)c1ccc2c(c1)OCCO2 |  | 
17 | 3.6 | 0.16 (≈ 0.0993 µg/mL) | 0.22 (≈ 0.137 µg/mL) |  |  |  |  |  |  |  |  |  |  |  |  | C[C@H](NC(=O)C(C)(F)F)[C@H](Oc1ccc2c(cnn2-c2cccc(C(=O)N[C@@H]3CCOC3=O)c2)c1)c1ccc2c(c1)OCCO2 |  | 
33 | 4.9 |  |  | 28 | 103 | 31 | 3.3 | < 0.1 | 0.62 (≈ 0.31 µg/mL) | 43 | 1.9 | 200 | 4.5 | 6.5 | 24 | CCC(=O)O[C@]1(C(=O)SCF)[C@H](C)C[C@H]2[C@@H]3C[C@H](F)C4=CC(=O)C=C[C@]4(C)[C@@]3(F)[C@@H](O)C[C@@]21C [FLUTICASONE PROPIONATE] | 0.0039 | 
21 | 3.7 | < 0.1 | 0.23 (≈ 0.144 µg/mL) | 25 | 68 | 0.97 | 0.2 | 0.16 | 2.1 (≈ 1.32 µg/mL) | 4.1 | 0.18 | 26 | 4.9 | 2.6 | 21 | C[C@H](NC(=O)C(C)(F)F)[C@H](Oc1ccc2c(cnn2-c2cccc(C(=O)NCc3cccnc3)c2)c1)c1ccc2c(c1)OCCO2 | 0.012 | 
16 | 6 |  |  | 13 | 38 | 23 | 4.7 | 37 | 12 (≈ 5.85 µg/mL) | 0.7 | 0 to 0.4 | 18 | 7.5 | 1.5 | 122 | COc1cccc([C@@H](Oc2ccc3c(cnn3-c3ccc(F)cc3)c2)[C@H](C)NC(=O)C(F)(F)F)c1 [AZD-5423] |  | ED25 (Rattus norvegicus [21]): 0.0046 mg/kg; Drug uptake (Lung [22]): 1 %ID
